High-throughput results: PubChem, several laboratories
Pf gamet viab: kills late stage P. falciparum gametocytes; P. falciparum stage V gametocytes, ATP luminescence, 24 h; inhibition, % at 10.9 µM; hit rate 0.065% among 150,000; AID 743093;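 active = inhibition above the mean plus 3 SD of compounds within the control limits, set per campaign, cut at about 38% in these data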;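 also: 0% = DMSO wells and 100% = medium only without gametocytes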
Wee1 stabilizer: inhibitors of human Wee1 degradation | hit rate 1.2% among 220,000 | AID 1321 | HeLa Luc-Wee1K328M stability, luciferase luminescence; 100% = proteasome inhibitor MG132 effect | P30291 | reporter increase, % at 5 µM;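 active = activation above the mean of all tested compounds plus 3 SD, set per screening run, cut at about 8.8% in these data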;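 also: cells exposed to compound for 20 h before luminescence read; 0% = DMSO alone and 100% = MG132 at 30 µM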
Calpain2 inh: inhibitors of pig calpain II. purified calpain II, fluorogenic peptide substrate, 30 min. inhibition, % at 16 µM. hit rate 0.37% among 220,000. AID 1236;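 active = inhibition above about 50%, limit read from the data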
RBBP9 inhibitor: blocks human serine hydrolase RBBP9 | recombinant RBBP9, FP-Rh probe fluorescence polarization | inhibition, % at 7.94 µM | hit rate 0.2% among 220,000 | AID 1515;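 active = inhibition above the campaign mean of all tested compounds plus 3 SD, cut at about 14% in these data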;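 also: plate controls were DMSO wells with RBBP9 for no effect and wells lacking RBBP9 protein for full effect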
Target sequence (O75884 whole entry, looked up): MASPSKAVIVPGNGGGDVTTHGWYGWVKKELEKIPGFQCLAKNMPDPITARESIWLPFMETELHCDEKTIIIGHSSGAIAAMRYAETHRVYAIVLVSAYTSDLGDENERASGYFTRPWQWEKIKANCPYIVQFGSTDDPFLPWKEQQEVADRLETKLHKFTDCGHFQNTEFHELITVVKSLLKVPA
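Test system – recombinant human RBBP9 · Input – RBBP9 2.5 µM in dispensing solution, pre-mixing · Medium – Tris buffer pH 8.0, NaCl, Pluronic · Schedule – preincubation 30 min plus labeling 45 min at 25 °C · Measured by – fluorescence polarization · Measure – % inhibition · Controls – DMSO and no-protein wells · Replicates – one well per compound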
zVAD death inh: blocks zVAD induced death of L929 cells; viability rescue, % at 10 µM; L929 zVAD necroptosis rescue, ATP luminescence, 24 h; with zVAD 60 µM; hit rate 0.38% among 220,000; AID 1377;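 active = activation, scaled between plate controls, above about 75%, limit read from the data; inactive = activation under that limit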;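 also: 0% = zVAD with DMSO and 100% = DMSO alone without zVAD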
TNF death inh: inhibitors of TNF-alpha induced necroptosis in Jurkat FADD-/- cells; Jurkat FADD-/- TNF necroptosis rescue, ATP luminescence, 24 h; 0 = TNF only, 100 = no-TNF cells; activation (protection from cell death), % at 10 µM; hit rate 0.068% among 220,000;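 active = activation, meaning protection from cell death, of at least 50% relative to plate controls; inactive = activation below 50%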;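 also: necroptosis triggered by 40 ng/mL TNF-alpha added together with compound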
Wee1 degr conf: confirmation of human Wee1 degradation inhibitors; shares compounds with Wee1 stabilizer; HeLa Luc-Wee1K328M degradation, luminescence; vehicle 0%, proteasome-blocked wells 100%; activation, % at 5 µM; hit rate 4% among 1,100; in the data active = activation above about 8.9%
* = called active by the depositor; . = no result shown. Only some compounds are listed: those with a hit (about 2.1% of all), similar ones and a draw of the others.

SMILES	Pf gamet viab	Wee1 stabilizer	Calpain2 inh	RBBP9 inhibitor	zVAD death inh	TNF death inh	Wee1 degr conf
C=CCn1c(CCC(=O)Nc2ccc(C)c(Cl)c2)nnc1SCC(=O)Nc1ccccc1C	.	5	-47	-5	1	-4	.
COc1ccc(C(=O)Nc2cccc(C)c2)cc1S(=O)(=O)N1CCOCC1	.	-1	-10	-3	0	0	.
CC(=O)Nc1ccc(N2CCCC2)cc1	.	0	-15	1	0	-1	.
CC1Nc2ncnc(N3CCN(c4ccccc4)CC3)c2N(Cc2ccc(Br)cc2)C1=O (stereo not drawn)	7	.	.	.	.	.	.
COc1ccc(N(CC(O)CN2C(=O)NC(C)(C)C2=O)S(=O)(=O)c2ccc(C)cc2)cc1 (stereo not drawn)	-31	-2	-11	-5	0	-1	.
Cc1nc(NC(=O)c2ccc3c(c2)OCO3)ccc1Br	-2	19*	3	-9	1	-1	1
Cc1ccc(NC(=S)N/N=C/c2cccn2Cc2ccccc2F)cc1	11	19*	8	-9	0	-2	1
CCC(=O)Nc1ccc(-c2nc3ccccc3c(=O)o2)cc1	.	13*	28	-7	0	0	1
O=C(O)/C=C/c1cn(Cc2ccccc2Cl)nc1-c1ccccc1	4	1	23	-8	1	2	.
COc1cc(NC(=O)COC(=O)CNC(=O)c2ccc(Cl)cc2)c(C)cc1[N+](=O)[O-]	-19	12*	6	-5	0	1	-1
O=C(CSc1nc2[nH]ncc2c(=O)n1-c1ccccc1)N1CCCCCC1	.	12*	-10	-5	0	1	2
O=C(O)Cn1c(CCS(=O)(=O)c2ccc(Br)cc2)nc2ccccc21	6	13*	5	-2	4	0	-1
C/C(=N\Nc1ccc(S(=O)(=O)Nc2ccc(Cl)cc2)cc1[N+](=O)[O-])c1ccc(N2CCOCC2)cc1	-3	12*	-31	4	1	1	0
Nc1nnc(-c2ccc(F)cc2)s1	.	0	4	-4	3	-2	.
COc1ccc(OC)c(C2=CC(=O)C[C@H](c3ccc4c(c3)OCO4)C2)c1	0	.	.	.	.	.	.
CCOC(=O)c1[nH]c2ccc(C(=O)OC)cc2c1C(=O)OCC	-27	.	.	.	.	.	.
NC(=O)[C@@H]1CCCN1Cc1nc(-c2cccs2)no1	6	11*	-11	-4	0	0	-1
COC(=O)c1c(NC(=O)c2ccc(C)cc2)csc1C	6	13*	-5	1	1	1	4
N#CCCn1c(O)c(N=NC(=O)CNC(=O)c2cccs2)c2ccccc21	6	15*	20	-2	0	1	-1
O=C(NN1C(=O)c2ccccc2NC1c1ccco1)c1ccc(Br)cc1 (stereo not drawn)	.	-2	-35	-4	0	-1	.
COc1ccc(/C=N/NC(=O)C(=O)Nc2ccccn2)cc1OC	.	0	-1	-6	1	0	.
Nc1ccccc1C(=O)N/N=C1/C2CN3CCN(C2)CC1(Cc1ccccc1)C3	24	13*	-484	-3	-1	-1	0
COc1ccc(-c2cn(CCN)c(-c3ccncc3)n2)cc1	13	.	.	.	.	.	.
CCOC(=O)C1=C(c2ccccc2)O/C(=C(/C#N)C(F)(F)F)S1	.	24*	-50	2	0	-12	87*
Cc1ccc2c(CC(=O)N3CCc4ccccc43)coc2c1	24	18*	-47	-5	0	-1	2
Cc1cnc(NC(=O)CSc2ccc(Cl)cc2)s1	.	6	14	-9	0	1	.
Cc1cn(Cc2ccccc2)c(=O)[nH]c1=O	.	2	-20	-5	1	1	.
CCOC(=O)c1c(NC(NC(C)=O)C(Cl)(Cl)Cl)sc2c1CCCC2 (stereo not drawn)	3	-2	3	-4	1	1	.
